Activity calls are given as the source filed them. The calls are words filed in the database; no cut-off is given here.
Key:
Plasmodium falciparum [1] = experiment: Binding affinity to Plasmodium falciparum GRP94 nucleotide binding domain by SPR analysis
How it was run: (§1)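 Purified PfHsp90 and PfGRP94 nucleotide-binding domains were amine-coupled to a CM5 chip (3000 and 7000 RU, respectively), with a blank reference surface. Seven compound concentrations (0.4 nM–1 mM) were injected in triplicate at 30 µL/min, 25 °C, in random order. Running buffer: 10 mM HEPES pH 7.4, 150 mM NaCl, 0.005% P20, 1% DMSO, 2 mM MgCl2. Kd came from double-referenced sensorgrams.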

[2] = target: T1, HSP90 (Plasmodium falciparum 3D7) (UniProt Q8IL32); experiment: Binding affinity to Plasmodium falciparum HSP90 nucleotide binding domain by SPR analysis; how it was run: as §1
T1 sequence (whole entry): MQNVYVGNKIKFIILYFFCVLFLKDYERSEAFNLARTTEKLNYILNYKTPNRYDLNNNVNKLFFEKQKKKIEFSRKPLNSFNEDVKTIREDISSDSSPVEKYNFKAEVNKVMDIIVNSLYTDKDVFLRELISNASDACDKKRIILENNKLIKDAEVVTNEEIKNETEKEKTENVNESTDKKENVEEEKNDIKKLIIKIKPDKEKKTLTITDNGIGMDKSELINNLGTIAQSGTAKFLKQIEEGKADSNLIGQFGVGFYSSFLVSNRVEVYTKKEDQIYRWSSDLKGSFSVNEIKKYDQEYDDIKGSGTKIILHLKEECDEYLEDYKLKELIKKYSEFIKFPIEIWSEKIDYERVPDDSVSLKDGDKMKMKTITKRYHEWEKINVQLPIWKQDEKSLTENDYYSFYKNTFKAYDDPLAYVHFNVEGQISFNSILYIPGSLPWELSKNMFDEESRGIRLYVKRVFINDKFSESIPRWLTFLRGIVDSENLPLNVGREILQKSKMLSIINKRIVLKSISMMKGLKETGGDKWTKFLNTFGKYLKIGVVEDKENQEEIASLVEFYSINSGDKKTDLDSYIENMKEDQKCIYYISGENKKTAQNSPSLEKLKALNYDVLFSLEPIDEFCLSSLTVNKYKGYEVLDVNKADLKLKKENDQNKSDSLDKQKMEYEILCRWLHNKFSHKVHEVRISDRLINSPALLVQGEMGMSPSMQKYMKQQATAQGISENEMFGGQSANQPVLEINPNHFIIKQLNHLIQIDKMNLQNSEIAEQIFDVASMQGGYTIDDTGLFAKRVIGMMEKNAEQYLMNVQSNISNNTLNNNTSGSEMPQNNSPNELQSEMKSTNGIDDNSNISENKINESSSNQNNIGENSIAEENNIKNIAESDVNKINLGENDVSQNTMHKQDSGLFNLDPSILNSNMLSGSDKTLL

Plasmodium falciparum [3] = experiment: Binding affinity to Plasmodium falciparum GRP94 nucleotide binding domain at 0.5 mM by SYPRO orange dye based DSF analysis
How it was run: (§2)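 Recombinant P. falciparum Hsp90 or GRP94 nucleotide-binding domain (0.05–0.2 mg/mL, optimized per protein) in 25 mM HEPES pH 7.5, 250 mM NaCl. Compound final concentration was 0.5 mM, with SYPRO Orange at 1:1000. Samples were heated from 18 to 90 °C at 1 °C/min. Tm was taken as the Boltzmann-fit inflection point. ΔTm = Tm with ligand minus Tm without, and shifts beyond ±1 °C were counted significant.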

[4] = target: T1, HSP90 (Plasmodium falciparum 3D7); experiment: Binding affinity to Plasmodium falciparum HSP90 nucleotide binding domain at 0.5 mM by SYPRO orange dye based DSF analysis; how it was run: as §2
[5] = Genotoxicity in Salmonella typhimurium TA1535 harboring pSK1002 assessed as umu gene induction at 1 mg/ml in presence of Sprague-Dawley rat liver S9 fraction after by SOS/umu assay relative to control; assay type: toxicity, organism-based; settings: salmonella enterica subsp. enterica serovar typhimurium, read-out: FC
[6] = Genotoxicity in Salmonella typhimurium TA1535 harboring pSK1002 assessed as survival at 1 mg/ml in absence of Sprague-Dawley rat liver S9 fraction after by SOS/umu assay relative to control; assay type: toxicity, organism-based; settings: salmonella enterica subsp. enterica serovar typhimurium, read-out: Survival
[7] = Genotoxicity in Salmonella typhimurium TA1535 harboring pSK1002 assessed as umu gene induction at 1 mg/ml in absence of Sprague-Dawley rat liver S9 fraction after by SOS/umu assay relative to control; assay type: toxicity, organism-based; settings: salmonella enterica subsp. enterica serovar typhimurium, read-out: FC
[8] = Genotoxicity in Salmonella typhimurium TA1535 harboring pSK1002 assessed as survival at 1 mg/ml in presence of Sprague-Dawley rat liver S9 fraction after by SOS/umu assay relative to control; assay type: toxicity, organism-based; settings: salmonella enterica subsp. enterica serovar typhimurium, read-out: Survival
[9] = Genotoxicity in Salmonella typhimurium TA1535 harboring pSK1002 assessed as umu gene induction at 0.0005 mg/ml in presence of Sprague-Dawley rat liver S9 fraction after by SOS/umu assay relative to control; assay type: toxicity, organism-based; settings: salmonella enterica subsp. enterica serovar typhimurium, read-out: FC
Plasmodium falciparum [10] = experiment: Ratio of IC50 for antiplasmodial activity against Plasmodium falciparum 3D7 late stage forms infected in immunoliposome encapsulated compound pre-loaded human RBC by [3H]-hypoxanthine incorporation assay to IC50 for antiplasmodial activity against Plasmodium falciparum 3D7 late stage forms infected in human non-washed human RBC containing full drug dosages by [3H]-hypoxanthine incorporation assay; assay type: functional
Plasmodium falciparum [11] = experiment: Antiplasmodial activity against Plasmodium falciparum 3D7 late stage forms infected in immunoliposome encapsulated compound pre-loaded human RBC by [3H]-hypoxanthine incorporation assay; assay type: functional, organism-based; settings: 3D7, Erythrocyte
Plasmodium falciparum [12] = experiment: Antiplasmodial activity against chloroquine-sensitive Plasmodium falciparum 3D7 late forms infected in human RBC using compound encapsulated in to immunoliposome targeted to GPA incubated for 15 mins followed by compound removal and further incubation for 48 hrs by [3H]-hypoxanthine incorporation assay; assay type: functional, organism-based; settings: 3D7, Erythrocyte
Plasmodium falciparum [13] = experiment: Antiplasmodial activity against chloroquine-sensitive Plasmodium falciparum 3D7 late forms infected in human RBC incubated for 15 mins followed by compound removal and further incubation for 48 hrs by [3H]-hypoxanthine incorporation assay; assay type: functional, organism-based; settings: 3D7, Erythrocyte
Plasmodium falciparum [14] = experiment: Ratio of IC50 for antiplasmodial activity against chloroquine-sensitive Plasmodium falciparum 3D7 late forms infected in human RBC incubated for 15 mins followed by compound removal and further incubation for 48 hrs by [3H]-hypoxanthine incorporation assay to IC50 for antiplasmodial activity against chloroquine-sensitive Plasmodium falciparum 3D7 late forms infected in human RBC using compound …; assay type: functional
[15] = Drug encapsulation in liposomes assessed as encapsulation efficiency in citrate/phosphate buffered measured after ultracentrifugation by UV/Vis spectroscopy relative to untreated control; assay type: physicochemical; settings: artificial membrane
How it was run: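 Compound loaded into DSPC:cholesterol:DSPE-PEG2000-Mal:DOPE-Rho (84.5:10:5:0.5) liposomes using a citrate (pH 4.0)/PBS pH gradient. Drug measured by UV/vis after SDS disruption at each step: citrate liposomes, after buffer exchange to PBS (chloroquine added to preformed liposomes here), and after ultracentrifugation. Encapsulation efficiency = % of drug that is encapsulated out of total drug in the sample.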

Plasmodium falciparum [16] = experiment: Antiplasmodial activity against Plasmodium falciparum FCR-3 sporozoites infected in human primary hepatocytes treated simultaneously with infection by DAPI staining based HCS analysis; assay type: functional, organism-based, FCR-3/Gambia
[17] = Selectivity index, ratio of CC50 for human HepG2A16 cells to IC50 for GFP-fused Plasmodium berghei sporozoites infected in human HepG2A16 cells; assay type: toxicity, cell-based; settings: read-out: Ratio CC50/IC50
How it was run: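 HepG2-A16 cells were grown at 3 × 10^4 per well on collagen and infected with GFP P. berghei sporozoites (5 × 10^3 to 1 × 10^4 per well) from A. stephensi salivary glands. Compounds were added at infection, from 10 µg/mL top plus seven serial dilutions, and refreshed at 3 h and then every 24 h. After 40 h at 37 °C, EEFs were methanol-fixed, anti-Hsp70 immunolabelled and counted by high-content imaging. SI = HepG2 CC50 / liver-stage IC50.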

SMILES	Activity (Plasmodium falciparum [1])	Activity [2]	Activity (Plasmodium falciparum [3])	Activity [4]	fold induction at 1 mg/ml [5]	viability at 1 mg/ml [6]	fold induction at 1 mg/ml [7]	viability at 1 mg/ml [8]	IC50 (Plasmodium falciparum [16])	selectivity ratio [17]	also measured
COc1ccccc1N1CCN(CCC(O)c2ccc(F)c3ccccc23)CC1 (stereo unspecified)	inactive	inactive	inactive	inactive	–	–	–	–	–	–	–
COc1ccccc1C1=CCN(CCC(O)c2ccc(F)cc2)CC1 (stereo unspecified)	–	–	–	–	1	82.3%	0.3	32.2%	–	–	–
N#Cc1ccc(N2CCC(NCCC(O)c3ccc(F)c4ccccc34)CC2)c(Br)c1 (stereo unspecified)	inactive	inactive	inactive	inactive	–	–	–	–	–	–	–
OC(CCN1CCN(C(c2ccccc2)c2ccccc2)CC1)c1ccc(F)c(F)c1 (stereo unspecified)	–	–	–	–	–	–	–	–	–	–	fold induction at 0.0005 mg/ml [9]: 1
N#Cc1ccc(N2CCC(NCCC(O)c3ccc(F)c4ccccc34)CC2)c(C(F)(F)F)c1 (stereo in doubt; 72)	–	–	–	–	–	–	–	–	Not Active	2.3	Ratio IC50 (Plasmodium falciparum [10]): 1.5; IC50 (Plasmodium falciparum [11]): 443 nM; IC50 (Plasmodium falciparum [12]): 175 nM; IC50 (Plasmodium falciparum [13]): 916 nM; Ratio IC50 (Plasmodium falciparum [14]): 5.2; Activity [15]: 101.4%
OC(CCN1CCN(c2ccccc2C(F)(F)F)CC1)c1ccc(F)cc1 (stereo unspecified)	–	–	–	–	0.3	244%	0.1	97%	–	–	–
N#Cc1ccc(N2CCC(NCCC(O)c3ccc(F)c4ccccc34)CC2)c(Cl)c1 (stereo unspecified)	inactive	inactive	inactive	inactive	–	–	–	–	Not Active	2.3	–
OC(CCN1CCN(C(c2ccccc2)c2ccccc2)CC1)c1ccc(F)c2ccccc12 (stereo unspecified)	inactive	inactive	inactive	inactive	–	–	–	–	Not Active	3.7	–
OC(CCN1CCN(c2ccccc2C(F)(F)F)CC1)c1ccc(F)c2ccccc12 (stereo in doubt; 55)	–	–	–	–	0.4	229%	0.3	164%	–	–	–
